experiment: Toxicity liver stage against HepG2, at 10uM; format: cell-based; set-up: test concentration 10 uM, cell line HepG2-A16-CD81EGFP; conditions: human, HepG2-A16-CD81EGFP cells; read-out: INHIBITION
Summary of the method: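 Uninfected HepG2-A16-CD81EGFP cells, 3 × 10^3 per well, 1536-well, plated on prespotted compound at 10 μM final, parasite-free screening media added to match infected plates; puromycin 10 μM positive, DMSO 0.5% negative; run in parallel with 48 h PbLuc assay at 37 °C, 5% CO2; viability by CellTiter-Glo luminescence, normalized to controls.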

SMILES	cytotoxicity at 10 µM [%]
CC(C)Oc1cccc(C(=O)C2CCCN(C(=O)c3ccccn3)C2)c1 (stereo unspecified)	-7.67
N#Cc1ccc(CN2CCC(CCc3ccc(O)cc3)CC2)cc1	38.8
Cc1noc([C@@H]2C[C@H](NC(=O)Nc3ccccc3)CN2C)n1	-1.89
CC(C)CCc1cc(C(=O)O)nc2[nH]c(=O)[nH]c(=O)c12	4.31
COC(=O)Nc1nc2c(s1)CN(C(=O)NCc1cccs1)CC2	3.89
Cn1c(=O)n(C)c2cc(NS(=O)(=O)Cc3ccccc3)ccc21	-4.62
COc1ccc(C)cc1-c1csc(N)c1C#N	-5.18
Cc1nn(C)cc1-c1cc(C(F)F)nc2sc(C(N)=O)c(N)c12	2.6
CCn1ncc(CN(C)C(=O)c2cc(C(F)(F)F)n(C)n2)c1C	3.87
Clc1cccc(-n2cnnn2)c1N1CCOCC1	9.43
COc1cc(C2SCC(=O)Nc3[nH]ncc32)c(OC)c2c1OCO2 (stereo unspecified)	6.63
Cc1ccncc1CN1CCOCC1c1[nH]ncc1C (stereo unspecified)	1.78
CCC(=O)N1CCCCC[C@@H]2[C@@H]1[C@H](c1cccc(F)c1)CN2C	8.63
Cn1cc(CN2CCCC(n3c(=O)oc4ccccc43)C2)cn1 (stereo unspecified)	-0.18
CC(CCc1cccn1C)NC(=O)Nc1cccn(C)c1=O (stereo unspecified)	3.14
CC(C(=O)NCC(C)(C)c1ccc2c(c1)OCCO2)n1cncn1 (stereo unspecified)	13.8
Cc1ccc(-c2ncc(CN3CCN(C(=O)N(C)C)CC3)s2)o1	-3.25
Cc1ccccc1NC(=O)CCNC(=O)c1ccoc1	-0.714
CCc1nnc(NC(=O)NCCN(C)C(=O)OC(C)(C)C)s1	-1.6
CC(=O)NCc1ccc(C(=O)N2CCCc3c(F)ccc(C)c32)o1	-0.883
COCC(C)NC(=O)N(C)Cc1cc(C)on1 (stereo unspecified)	6.27
CCOC1CCN(C(=O)NCc2cccc(-n3cccn3)c2)CC1	0.944
CCOCC(=O)Nc1ccc(N2CCSCC2)cc1C	9.53

SMILES	cytotoxicity at 10 µM [%]
COc1cccc(CNc2nc(N3CCOCC3)ns2)c1OC	-2.76
c1csc(-c2cc(CN3CCN(c4cnccn4)CC3)no2)c1	-0.523
CCC1CCCCN1CCc1ccncc1 (stereo unspecified)	2.4
Cc1cc(Nc2ccc3c(c2)CC(=O)N3)nc(C(C)C)n1	3.67
COC(=O)c1cc(OC)ccc1NCC(=O)NCC(=O)N1CCCC1	0.431
COC(=O)CCNC(=O)c1nnn(-c2ccc(F)cc2)c1C1CC1	-12.1
COc1ccnc(N2CCN(C(=O)c3csnn3)CC2)n1	-0.581
COCCOCC(=O)N1CCc2cc(Cl)cc(Cl)c2C1	1.4
N#Cc1ccc(F)c(CNC(=O)NC(CO)c2ccccc2)c1 (stereo unspecified)	4.16
CCc1nnc(C2Cc3ccccc3CN2Cc2ncc(Cl)n2C)o1 (stereo unspecified)	12.5
CC(C(=O)Nc1ccnn1C(C)C)N1CCc2nn(C)c(=O)cc2C1 (stereo unspecified)	3.95
Cc1noc(CN(Cc2cccc(C#N)c2)Cc2cccs2)n1	3.8
O=C(CN1CCCC1CC(=O)c1ccccc1)NCc1ccccn1 (stereo unspecified)	1.39
COCc1nc(CNC2CCCc3c2cnn3C(C)(C)C)cs1 (stereo unspecified)	-1.62
Cc1cc(CN(C)Cc2ncc(-c3cccs3)o2)no1	11
COc1cc(F)ccc1N1CCN(Cc2nnc(C3CC3)o2)CC1	14.8
COCC(C)(CCO)NC(=O)Nc1c(F)cccc1Br (stereo unspecified)	3.79
Cn1cc(C2CCCN2CCCn2c(=O)oc3ccccc32)cn1 (stereo unspecified)	5.63
CC(C)(C)NC(=O)CNc1ccc(C#N)c(C(F)(F)F)c1	-1.28
O=C(CN1CCCC1Cn1cccn1)NC1CCOCC1 (stereo unspecified)	-23.2
O=C(CCNC(=O)c1ccccc1N1CCOCC1)NC1CCCC1	-17.8
Cc1cc(N2CCC(N(C)C(=O)c3ccccc3)CC2)nc(C)n1	-4.69
CN(C)C(CNC(=O)c1cccc(-n2cnnn2)c1)c1ccccc1Cl (stereo unspecified)	-6.08

SMILES	cytotoxicity at 10 µM [%]
O=C(NCC1Cn2nnc(-c3ccsc3)c2CO1)N1CCCC1 (stereo unspecified)	-110
COCC(=O)N1CC[C@@H]2O[C@H](COCc3csc(C)n3)CC[C@@H]21	-85.8
O=C(N1CCCC1)N1CCCC2(CCN(c3ccsc3)C2=O)C1 (stereo unspecified)	-74.1
O=C(O)c1cnc(-c2cccc3c2CCNC3)c(Cl)c1	8.97
COc1cccc(N2CCN(C(=O)C(O)CC(C)C)CC2=O)c1 (stereo unspecified)	-14.7
Nc1ccc(-c2cc(O)cc(CCC3CCCCN3)c2)cn1 (stereo unspecified)	-9.66
CN(C)Cc1nnc(C2CCN(c3ncccc3Cl)CC2)n1C1CC1	-2.57
COCCN(Cc1cnn(C)c1)C(=O)C1CCCN(C2CCOCC2)C1 (stereo unspecified)	4.76
CN(Cc1cc(-c2cccnc2)no1)C(=O)[C@@H]1CSCN1C	0.66
CC(=O)NC1CCN(c2cc(C3CCNCC3)nc(C)n2)C1 (stereo unspecified)	-1.92
CN(C)C(=O)N1CC[C@@H](c2ccc3ccccc3c2)[C@H](O)C1	-5.81
Cc1ccccc1[C@@H]1CN(Cc2c(C)noc2C)C[C@H]1C(=O)O	-7.74
Cc1nonc1C1CCCN1C(=O)c1cc2n(n1)CCCN(C(C)C)C2 (stereo unspecified)	-10
CN1CC2(CCCN(Cc3nnc(-c4ccco4)o3)CC2)OC1=O (stereo unspecified)	-6.12
Cc1noc(CN(C)C(=O)c2n[nH]c(N)c2-c2ccccc2)n1	-2.14
CC[C@H]1CN(C(=O)c2cnc(N3CCN(C)CC3)nc2C)CC[C@@]1(C)O	-4.15
NC(=O)C1CCN(CC(=O)N(Cc2ccccc2)Cc2nccs2)CC1	-5.08
Cc1cccc(CN(C(=O)CCn2cncn2)C(C)C)c1	8.32
CCN1CC(C(=O)N2CC(Oc3ccccc3Cl)C2)CCC1=O (stereo unspecified)	-8.62
COc1cccc2ncn(C(C)Cn3cccn3)c(=O)c12 (stereo unspecified)	1.37
CCc1cc(C(=O)NCC2CCN(Cc3cccc(C)n3)C2)on1 (stereo unspecified)	7.69
CC(=O)c1cc(CN2C[C@@H](CN3CCCC3)[C@@H](CO)C2)n(C)c1	4.92
Cc1occc1C(=O)N1CCC2(CCCN(CC3CC3)C2=O)C1 (stereo unspecified)	-4.58

SMILES	cytotoxicity at 10 µM [%]
CSc1ncc(C(=O)NCc2cc3n(n2)CCCN(CC(C)C)C3)cn1	5.89
Cc1c[nH]c(CN2CC[C@@]3(O)CCN(C(=O)C4CCC4)C[C@H]3C2)n1	1.27
O=C1OC2(CCNCC2)CN1CC(=O)N1CCCC1c1nccs1 (stereo unspecified)	-4.92
Cc1ccccc1CN(CCN(C)C)Cc1ccccc1C(=O)O	-1.97
O=c1[nH]c(COc2ccccc2Cl)nc2c1CCNC2	1.97
CCCOC1CCCN(C(=O)c2cnc(-c3csc(C)n3)nc2O)C1 (stereo unspecified)	-1.97
CN(C)C(=O)C1(Oc2ccc(Cl)cc2)CCNCC1	13.7
CC(C)N1CCC(C(=O)N(C)C(C)c2ccon2)CC1 (stereo unspecified)	5.16
COCC[C@]1(O)CCN(C(=O)CCn2c(C)cccc2=O)C[C@H]1C	3.28
COc1cccc(CN2CCCC(Nc3cccc(F)c3)C2)c1O (stereo unspecified)	-10.2
CCn1ncnc1C(NC(=O)CC1CCN(C(C)C)CC1)C1CC1 (stereo unspecified)	8.6
CCOCCNc1nc(C2CCCC2)nc2c1cnn2C	-11
COc1cccc(S(=O)(=O)NC(=O)COC2CCCCC2)c1	-0.502
CCN(C(C)=O)c1nc(CN2CCCCC2Cn2cncn2)cs1 (stereo unspecified)	-5.4
CCn1cc(CN2CCCN(C(=O)CCc3nccs3)CC2)cn1	-2.53
CCOc1ccc(Cl)c(C(=O)N2CCN(c3ncccn3)CC2)n1	-1.9
Cn1ccnc1CN1CCN(Cc2ccc(C#N)cc2)CC1	-10.3
Cc1nn(C)c(C)c1C1CCCN1C(=O)c1ccc2nnc(C)n2c1 (stereo unspecified)	-12.2
NC(=O)C1CN(C(=O)Nc2ccccc2SC2CCCC2)CCO1 (stereo unspecified)	-5.15
Cc1cnn(C2CCCN(C(=O)CCc3cnn(C)c3)C2)c1 (stereo unspecified)	-11.1
CC(C)CC(C)N(C)C(=O)c1nc(S(C)(=O)=O)n2ccccc12 (stereo unspecified)	-9.24
CS(=O)(=O)c1cccc(C(=O)N2CCCC(n3cccn3)C2)c1 (stereo unspecified)	-8.77
Cc1cnn(CC2CCCN2Cc2ncc(-c3ccc(F)cc3)o2)c1 (stereo unspecified)	-17.6

SMILES	cytotoxicity at 10 µM [%]
O=C(c1cccc2c1OCCO2)N1CCCC1c1noc(C2CC2)n1 (stereo unspecified)	-14.5
CCC(O)CN1CCN(C(=O)c2ccn(-c3ccccc3)n2)CC1 (stereo unspecified)	-9.33
O=C(NCCc1ccccn1)C1CC(=O)N(CC(F)(F)F)C1 (stereo unspecified)	-25.2
Cc1ccc(CC(=O)N2CCN(c3nccs3)CC2)s1	-13
CCOCC(O)CN1CCN(C(=O)C2CCCCC2)CC1 (stereo unspecified)	-21.5
O=C(O)[C@]12CCCN(Cc3ccccc3)C[C@H]1CN(c1ncccn1)C2	-8.33
Cc1ccc(CN2CCC3(CCN(c4cnn(C)c4)C3=O)C2)s1 (stereo unspecified)	-70
Cc1nnc(N2CCCC3(CN(Cc4ccc(C)s4)CCO3)C2)o1 (stereo unspecified)	-14.6
CCS(=O)(=O)N1CCC2(CN(c3ccsc3)C(=O)CN2C)C1 (stereo unspecified)	7.31
COCCO[C@H]1CCN(C(=O)c2cccnc2)[C@H]1Cc1cnn(C)c1	4
COCCO[C@@H]1CCN(C(=O)c2ccc(C)o2)[C@@H]1Cc1cccnc1	-12.2
Cc1occc1C(=O)N1CCC2(CCN(Cc3nccs3)C2)CC1	-12.5
COCC1COCCC12CCN(CCc1ccccc1)CC2 (stereo unspecified)	-26
CCOCC1CN(Cc2csc(C)n2)Cc2nccn2C1 (stereo unspecified)	5.98
Cn1nnc2c1C(COCc1ccccn1)CN(C(=O)c1ccsc1)C2 (stereo unspecified)	13.6
Cc1ccc(C(CCNCCN(C)C)C2CCOC(C)(C)C2)cc1 (stereo unspecified)	3.46
O=C(c1cccnc1-c1ccoc1)N1C[C@@H]2CC[C@H]1C2	6.3
CCCNc1ncc(CN2C[C@@H]3CC[C@H]2CN(C2CCOCC2)C3)cn1	-7.84
CN(C)c1ncc(C(=O)N2C[C@H]3CC(Oc4ccccc4)C[C@H]3C2)cn1 (stereo partly specified)	2.54
